Measured values: ChEMBL document CHEMBL1126793, “Effect of trifluoromethyl and other substituents on activity of xanthines at adenosine receptors” (J Med Chem, 1993)

Legend:
Adenosine receptor A2a = Adenosine receptor A2a (Rattus norvegicus, UniProt P30543); assay: Binding affinity for adenosine A2A receptor from rat brain membranes using [3H]CGS-21680
Adenosine receptor A1 = biological target: T1, Adenosine receptor A1 (Rattus norvegicus, UniProt P25099); assay: Binding affinity for adenosine A1 receptor from rat brain membranes using [3H]PIA as radioligand
T1 sequence (P25099 whole entry): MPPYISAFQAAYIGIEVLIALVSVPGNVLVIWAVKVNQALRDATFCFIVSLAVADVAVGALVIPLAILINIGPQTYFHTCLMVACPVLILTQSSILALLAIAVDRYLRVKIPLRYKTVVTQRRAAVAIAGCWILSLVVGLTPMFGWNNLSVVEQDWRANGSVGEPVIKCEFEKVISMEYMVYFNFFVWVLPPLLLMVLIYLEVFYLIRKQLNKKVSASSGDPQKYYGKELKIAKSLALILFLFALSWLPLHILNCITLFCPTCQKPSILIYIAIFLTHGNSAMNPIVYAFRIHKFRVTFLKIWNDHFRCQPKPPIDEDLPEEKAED

[1] = biological target: Adenosine receptor A2a (Rattus norvegicus) (UniProt P30543); assay: Inhibition of [3H]-CGS- 21680 binding to Adenosine A2A receptor in rat brain membranes at […]; type: cell membranes
Method in brief: (§1)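 Rat striatal membranes incubated with 4 nM [3H]CGS 21680 as the A2a radioligand. Nonspecific binding was defined with 20 μM 2-chloroadenosine. The value is percent inhibition of specific binding at the highest concentration tested, which was sometimes limited by solubility.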

[2] = biological target: Adenosine receptor A2a (Rattus norvegicus) (UniProt P30543); assay: Inhibition of [3H]-CGS- 21680 binding to Adenosine A2A receptor in rat brain membranes at 100 uM; type: cell membranes; method in brief: as §1
[3] = biological target: T2, Adenosine receptor A1 (Rattus norvegicus) (UniProt P25099); assay: Inhibition of [3H]PIA binding to Adenosine A1 receptor in rat brain membranes at 100 uM; type: cell membranes; conditions: 250 uM, in the assay text read “250 uM” for “100 uM”
T2 sequence (whole entry): T1 sequence (P25099 whole entry)
Method in brief: (§2)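 Rat brain membranes labelled with 1 nM [3H]-N6-[(R)-phenylisopropyl]adenosine for A1 sites. Nonspecific binding was defined with 10 μM 2-chloroadenosine. The value is percent inhibition of specific binding at the highest concentration tested, which was sometimes limited by solubility.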

[4] = biological target: Adenosine receptor A2a (Rattus norvegicus) (UniProt P30543); assay: Inhibition of [3H]-CGS- 21680 binding to Adenosine A2A receptor in rat brain membranes at 250 uM; type: cell membranes; method in brief: as §1
[5] = biological target: Adenosine receptor A2a (Rattus norvegicus) (UniProt P30543); assay: Inhibition of [3H]-CGS- 21680 binding to Adenosine A2A receptor in rat brain membranes at 20 uM; type: cell membranes; method in brief: as §1
[6] = biological target: T2, Adenosine receptor A1 (Rattus norvegicus); assay: Inhibition of [3H]PIA binding to A1 adenosine receptor in rat brain membranes at 250 uM; type: cell membranes; method in brief: as §2

Chain of Adenosine receptor A2a (Rattus norvegicus) (P30543 whole entry): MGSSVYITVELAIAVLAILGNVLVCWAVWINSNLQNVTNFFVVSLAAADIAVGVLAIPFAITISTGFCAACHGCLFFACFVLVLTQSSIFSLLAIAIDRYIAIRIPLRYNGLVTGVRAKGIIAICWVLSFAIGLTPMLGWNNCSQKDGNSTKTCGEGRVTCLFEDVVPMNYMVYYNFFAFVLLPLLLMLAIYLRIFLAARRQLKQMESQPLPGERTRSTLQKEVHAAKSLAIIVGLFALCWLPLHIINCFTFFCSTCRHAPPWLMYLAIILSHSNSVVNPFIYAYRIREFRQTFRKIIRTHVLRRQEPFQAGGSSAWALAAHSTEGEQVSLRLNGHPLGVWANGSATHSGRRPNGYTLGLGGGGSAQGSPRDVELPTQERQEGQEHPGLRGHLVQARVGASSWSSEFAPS
Chain of Adenosine receptor A2a (P30543 whole entry): as above

C=CCn1c(=O)c2c(nc(-c3ccc(C(F)(F)F)cc3)n2C)n(C)c1=O gave a Ki (Adenosine receptor A2a) of 11 µM and a Ki (Adenosine receptor A1) of 5.7 µM.
CCCn1c(=O)c2[nH]c(-c3ccccc3)nc2n(CCC)c1=O gave a Ki (Adenosine receptor A2a) of 0.14 µM.
With CCC/C=C/c1nc2c(=O)n(C)c(=O)n(C)c2[nH]1 the Ki (Adenosine receptor A2a) was 0.44 µM and the Ki (Adenosine receptor A1) was 0.38 µM.
With Cn1c(=O)c2[nH]c(-c3ccc(S(=O)(=O)O)cc3)nc2n(C)c1=O the Ki (Adenosine receptor A2a) was 5.8 µM.
For C=CCn1c(-c2ccc(C(F)(F)F)cc2)nc2c1c(=O)n(CCC)c(=O)n2CCC, the Ki (Adenosine receptor A2a) was 4.2 µM and the Ki (Adenosine receptor A1) was 2.9 µM.
With Cn1c(-c2ccc(C(F)(F)F)cc2)nc2c1c(=O)[nH]c(=O)n2C the Ki (Adenosine receptor A1) was 3.7 µM and the inhibition [1] was 10%.
For Cc1nc2c(c(=O)n(C)c(=O)n2C)n1C, the Ki (Adenosine receptor A2a) was 7.6 µM and the Ki (Adenosine receptor A1) was 4.9 µM.
For Cn1c(=O)c2nc(C3CCC3)[nH]c2n(C)c1=O, the Ki (Adenosine receptor A2a) was 2.8 µM and the Ki (Adenosine receptor A1) was 0.19 µM.
Work on Cn1c(=O)c2c(nc(Br)n2C)n(C)c1=O yielded a Ki (Adenosine receptor A2a) of 12 µM and a Ki (Adenosine receptor A1) of 49 µM.
CC(C)Cn1c(=O)n(C)c(=O)c2[nH]c(Br)nc21 showed an inhibition [2] of 10% and a Ki (Adenosine receptor A1) of 65 µM.
In the case of Cn1c(=O)c2c(nc(-c3ccc(S(=O)(=O)O)cc3)n2C)n(C)c1=O, the Ki (Adenosine receptor A2a) is reported as 20 µM and the inhibition [3] is reported as 3.3%.
Cn1c(-c2ccc(S(=O)(=O)O)cc2)nc2c1c(=O)[nH]c(=O)n2C showed an inhibition [3] of 1.8% and an inhibition [4] of 0%.
Compound Cn1c(=O)c2c(nc(-c3ccc(C(F)(F)F)cc3)n2C)n(C)c1=O has a Ki (Adenosine receptor A2a) of 16 µM and a Ki (Adenosine receptor A1) of 17 µM.
With Cn1c(=O)c2c(nc(C3CCC3)n2C)n(C)c1=O the Ki (Adenosine receptor A2a) was 19 µM and the Ki (Adenosine receptor A1) was 30 µM.
Compound Cn1c(=O)c2c(nc(C(F)(F)F)n2C)n(C)c1=O has a Ki (Adenosine receptor A2a) of 29 µM and an inhibition [3] of 8%.
C=CCn1c(=O)c2c(nc(-c3ccccc3)n2C)n(C)c1=O showed a Ki (Adenosine receptor A2a) of 12 µM and a Ki (Adenosine receptor A1) of 9 µM.
Cn1c(=O)c2c(nc(/C=C/C(=O)O)n2C)n(C)c1=O gave a Ki (Adenosine receptor A2a) of 42 µM and an inhibition [3] of 3%.
In the case of CCCn1c(=O)c2[nH]c(-c3ccc(S(=O)(=O)O)cc3)nc2n(CCC)c1=O, the Ki (Adenosine receptor A2a) is reported as 0.79 µM.
Compound CCCn1c(=O)c2nc(C(F)(F)F)[nH]c2n(CCC)c1=O has an inhibition [3] of 4.5% and an inhibition [5] of 4.3%.
Cn1c(=O)c2[nH]c(-c3ccccc3)nc2n(C)c1=O [8-PHENYL THEOPHYLLINE] showed a Ki (Adenosine receptor A2a) of 0.97 µM.
With Cn1c(-c2ccc(S(N)(=O)=O)cc2)nc2c1c(=O)[nH]c(=O)n2C the inhibition [3] was 33% and the inhibition [4] was 42%.
In the case of C=CCn1c(=O)c2c(nc(-c3ccccc3)n2CC=C)n(C)c1=O, the Ki (Adenosine receptor A2a) is reported as 7.7 µM and the Ki (Adenosine receptor A1) is reported as 0.66 µM.
In the case of CCCn1c(=O)c2nc(C)[nH]c2n(CCC)c1=O, the Ki (Adenosine receptor A2a) is reported as 2.8 µM and the Ki (Adenosine receptor A1) is reported as 0.6 µM.
Work on Cn1c(=O)c2[nH]c(-c3ccc(C(F)(F)F)cc3)nc2n(C)c1=O yielded a Ki (Adenosine receptor A2a) of 0.21 µM and a Ki (Adenosine receptor A1) of 0.15 µM.
CCCn1c(=O)c2nc[nH]c2n(CCC)c1=O was tested, and the Ki (Adenosine receptor A2a) was 2.6 µM.
Cn1c(-c2ccccc2)nc2c1c(=O)[nH]c(=O)n2C was tested, and the Ki (Adenosine receptor A2a) was 12 µM.
With CCCn1c(=O)c2nc(-c3ccc(C(F)(F)F)cc3)[nH]c2n(CCC)c1=O the Ki (Adenosine receptor A2a) was 0.042 µM and the Ki (Adenosine receptor A1) was 0.0075 µM.
Compound Cn1c(=O)c2nc(C(F)(F)F)[nH]c2n(C)c1=O has an inhibition [6] of 0% and an inhibition [4] of 0%.
With Cn1c(=O)c2[nH]c(Br)nc2n(C)c1=O [PAMABROM] the inhibition [2] was 36% and the Ki (Adenosine receptor A1) was 10.2 µM.
Work on CCC/C=C/c1nc2c(c(=O)n(C)c(=O)n2C)n1C yielded a Ki (Adenosine receptor A1) of 9.1 µM.
In the case of Cn1c(=O)c2c(nc(/C=C/C(=O)OC(C)(C)C)n2C)n(C)c1=O, the Ki (Adenosine receptor A2a) is reported as 0.61 µM and the Ki (Adenosine receptor A1) is reported as 12 µM.
For CC(C)Cn1c(=O)n(C)c(=O)c2[nH]cnc21 [ISOBUTYLMETHYLXANTHINE], the Ki (Adenosine receptor A2a) was 5.8 µM.
Compound Cn1c(=O)c2[nH]c(Cl)nc2n(C)c1=O has an inhibition [3] of 39% and an inhibition [2] of 34%.
Work on C=CCn1c(=O)c2c(nc(-c3ccc(S(=O)(=O)O)cc3)n2C)n(C)c1=O yielded a Ki (Adenosine receptor A2a) of 27 µM and an inhibition [3] of 35%.
CCCn1c(=O)c2nc(-c3ccc(S(N)(=O)=O)cc3)[nH]c2n(CCC)c1=O showed a Ki (Adenosine receptor A2a) of 0.075 µM.
In the case of Cc1nc2c(=O)n(C)c(=O)n(C)c2[nH]1, the Ki (Adenosine receptor A1) is reported as 8.8 µM and the inhibition [4] is reported as 34%.
Cn1c(=O)c2c(nc(-c3ccccc3)n2C)n(C)c1=O was tested, and the Ki (Adenosine receptor A2a) was 16 µM.
